# Measurements gathered from unrelated publications.
# LIMK2: LIM domain kinase 2 (LIMK2, Homo sapiens, UniProt P53671)
# CNR2: Cannabinoid receptor 2 (CNR2, Homo sapiens, UniProt P34972)
Structure (SMILES),target,assay,conditions,measurement,value
Nc1ncc(-c2nc(N3CCOCC3)nc(N3CCOCC3)n2)c(C(F)F)n1,"Membrane-associated tyrosine- and threonine-specific cdc2-inhibitory kinase (PKMYT1, Homo sapiens, UniProt Q99640)","binding, competition with immobilised ligand",10 µM,remaining binding,98%
Cc1nn(C)cc1-c1nc2c(N3CCN(Cc4ccc(Cl)cc4)CC3)c(Cl)cnc2[nH]1,"Serine/threonine-protein kinase 35 (STK35, Homo sapiens, UniProt Q8TDR2)","binding, competition with immobilised ligand",1 µM,remaining binding,75%
COc1ncccc1-c1cnn2ccc(N3CCN(C(=O)OC(C)C)CC3)nc12,"Epithelial discoidin domain-containing receptor 1 (DDR1, Homo sapiens, UniProt Q08345)","binding, competition with immobilised ligand",1 µM,remaining binding,100%
CCN(CC)CCCC[C@H](NC(=O)[C@H](CC(C)C)NC(=O)[C@H](C)NC(=O)[C@H](Cc1ccccc1)NC(=O)c1ccc(C(C)(C)C)cc1)C(=O)N[C@@H](CO)C(=O)OC,"Bromodomain-containing protein 9 (BRD9, Homo sapiens, UniProt Q9H8M2)","thermal stability, DSF",25 µM,ΔTm,0.23 °C
Cn1cc(-c2cccc(N3CCc4c(sc5c4CC(C)(C)C5)C3=O)c2CO)cc(Nc2ccncn2)c1=O,LIMK2,"enzyme activity, inhibitor",1 µM,inhibition,6%
O=C(N1CCCCC1Cc1ccccc1)n1cc(-c2ccc(-c3ccccc3)cc2)nn1 (stereo not shown),"Diacylglycerol lipase-alpha (Mus musculus, UniProt Q6WQJ1)","enzyme activity, inhibitor",,kinact,0.00133 s⁻¹
O=C(O)C(F)(F)C(F)(F)C(F)(F)C(F)(F)C(F)(F)C(F)(F)C(F)(F)F,"Solute carrier family 22 member 12 (SLC22A12, Homo sapiens, UniProt Q96S37)","transporter uptake, substrate",,Km,820 µM
C#Cc1n[nH]c2c(-c3cn([C@@H](C)c4ccccn4)c(=O)[nH]c3=O)cc(F)cc12,"Serine/threonine-protein kinase haspin (HASPIN, Homo sapiens, UniProt Q8TF76)","enzyme activity, inhibitor",0.1 µM,inhibition,4.5%
COc1ccc(S(=O)(=O)N(CC(=O)NO)CC(C)C)cc1,"72 kDa type IV collagenase (MMP2, Homo sapiens, UniProt P08253)","enzyme activity, inhibitor",1 µM,inhibition,100%
CCOC(=O)C(CC)(CCCSCCOCCOCCOCCNC(=O)OC(C)(C)C)NC(=O)c1ccc(C2CC2)c(Cc2ccc(F)cc2)n1 (stereo not shown),CNR2,"cAMP, agonist",,Emax,91%
Cn1cc(-c2cc(F)cc(N3CCn4c(cc5c4CCCC5)C3=O)c2CO)cc(Nc2ccc(N3CCN(C4COC4)CC3)cn2)c1=O,LIMK2,"enzyme activity, inhibitor",0.1 µM,inhibition,-3%
CCOC(=O)[C@](CC)(CCC[S+]([O-])CCOCCOCCNC(=O)OC(C)(C)C)NC(=O)c1ccc(C2CC2)c(Cc2ccc(F)cc2)n1 (stereo partly shown),CNR2,"cAMP, agonist",,Emax,93%
Nc1ccc2cccc(O)c2n1,"Methionyl-tRNA synthetase, putative (Trypanosoma brucei brucei, UniProt Q38C91)","thermal stability, DSF",800 µM,ΔTm,1.8 °C
